Experimental data reported in publication PMC2213299 (The Journal of Experimental Medicine, 2004).
Where no end group is shown, it is not given here. The star is where a group is joined. αGalNAc = CC(=O)N[C@@H]1[C@@H](O)[C@@H](O)[C@@H](CO)O[C@@H]1*

Molecular target: K^b molecules (Mus musculus, UniProt P01901)
Assay: not given
Format: binding, murine
Method in brief: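 Kb was affinity-purified from filtered Nonidet P-40 lysates of EL-4 cells. 5–10 nM Kb was incubated with a 125I-labelled known Kb-binding peptide plus test compound for 48 h in PBS with 0.05% Nonidet P-40 and protease inhibitors. Bound and free peptide were separated by gel filtration on TSK columns. IC50 is the amount inhibiting 50% of radioligand binding.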

With AAAAAFAAL [AAAAAFAAL] as the molecule, how does the IC50 read?
Its IC50 is 610 nM.

Which IC50 does the source give for AAAAFAAL [AAAAFAAL] here?
The IC50 was 75 nM.

With AAIAAFAAL [AAIAAFAAL] as the molecule, how does the IC50 read?
Its IC50 is 90 nM.

For AIAAAFAAL [AIAAAFAAL], which IC50 is on record?
The IC50 was 240 nM.

Which IC50 does the source give for AIIAAFAAL [AIIAAFAAL] here?
Its IC50 is 10 nM.

With GGGGFGGL [GGGGFGGL] as the molecule, how does the IC50 read?
Its IC50 is 53000 nM.

How did the IC50 turn out when SSSSFSSL [SSSSFSSL] was run?
Its IC50 is 509 nM.

Molecular target: K^b molecules (MHC class I H-2K^b) purified from EL-4 cells (mouse (endogenous in EL-4))
Assay: radioligand binding

How did the IC50 turn out when GGGGFGGL was run?
Its IC50 is 53000 nM.

With AIIAS(αGalNAc)FAAL [AIIA(GalNac-O-ser)FAAL] as the molecule, how does the IC50 read?
Its IC50 is 4 nM.

For SSSSFSSL, which IC50 is on record?
Its IC50 is 509 nM.

Which IC50 does the source give for AAAAFAAL here?
The IC50 was 75 nM.

For AIIAAFAAL, which IC50 is on record?
The IC50 was 10 nM.

How did the IC50 turn out when AIIASFAAL was run?
Its IC50 is 4 nM.

How did the IC50 turn out when AIIASFAAL (βGal-[1→3]-α-GalNAc-O-serine (TF antigen) at position 5) [AIIA(βGal-[1→3]-α-GalNAc-O-ser)FAAL] was run?
The IC50 was 4 nM.
